Inhibition data for two molecules are collected here from publication PMC3267898 (The Journal of antibiotics, 2011).

The target of this test is 20S proteasome (Homo sapiens, UniProt P28072+P28074+Q99436). The test is described as follows: Proteasome-Glo luminescent assay in MCF-7 cells. It counts as cell-based. The note with it: MCF7, read-out: % Inhibition of 20S Proteasome / 20 μg/mL. A digest of the protocol: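 MCF-7 cells grown at 37°C, 5% CO2 in RPMI 1640 with 10% FBS, penicillin and streptomycin. Log-phase cells trypsinized, washed extensively, seeded at 7,500/well, incubated overnight. Test compound added in DMSO (final 0.2%), 2 h at 37°C. Luminescent read-out of proteasome chymotrypsin-like, trypsin-like or caspase-like activity. % inhibition versus solvent control. Bortezomib (5, 25 nM) was the positive control.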

Consider `COC(=O)c1cccc(O)c1C(=O)c1c(O)cc(C)cc1O` [compound 1, moniliphenone], for which the inhibition at 20 µg/mL worked out at 1%.
The figure for `COC(=O)[C@]12Oc3c(c(O)cc4c3[C@@H]3C=C[C@]5(C4)C(=C(O)c4c(O)cc(C)cc4[C@@H]5OC(C)=O)C3=O)C(=O)[C@]1(O)C(=O)C=C[C@@H]2O` [compound 2, acremoxanthone D] is 58%.
